TMEM16A inh – TMEM16A chloride channel inhibitors, primary screen, cell-based, HTS. HEK293 TMEM16A/YFP iodide influx fluorescence, ionomycin. normalized B-score (activity score, 25-100; higher = stronger inhibition) at 10 µM. 1.2% of 310,000 active;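 active = ratio plate-corrected score three or more library SD toward inhibition, starting fluorescence score within five deviations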;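 note: score derived from kinetic fluorescence span divided by baseline fluorescence per well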
UBC13 inh – UBC13 polyubiquitin chain formation inhibitors, primary screen, biochemical, TR-FRET, uHTS; 0.47% of 330,000 active; inhibition, % at 20 µM; AID 485273, 2010; Ubiquitin-conjugating enzyme E2 N (Homo sapiens), P61088; in the data active = inhibition above about 45%, passing the limit was not always enough
Target sequence (P61088 whole entry, looked up): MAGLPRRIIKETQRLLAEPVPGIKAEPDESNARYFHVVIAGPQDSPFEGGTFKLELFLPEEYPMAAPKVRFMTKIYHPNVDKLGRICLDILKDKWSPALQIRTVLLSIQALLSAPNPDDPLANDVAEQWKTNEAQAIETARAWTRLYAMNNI
FID counter – compounds displacing fluorescent DNA intercalator, primary screen, artefact control for HCV NS3 helicase inhibitor project, biochemical, FID fluorescence. DNA fluorescent intercalator displacement. inhibition, % at 7.9 µM. 0.17% of 290,000 active. AID 1845, 2009; in the data active = inhibition above about 37%;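 note: 0% = vehicle and 100% = reference compound; higher means more ethidium bromide displaced from hairpin DNA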
Apaf1 inhib – inhibitors of human Apaf-1 apoptosome, primary screen, biochemical, DEVD-Rh110 fluorescence, uHTS; Apoptotic protease-activating factor 1 (Homo sapiens), O14727; reconstituted apoptosome caspase-3 activity; inhibition, % at 20 µM; 0.71% of 330,000 active; active = inhibition of at least 40% at 20 µM;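 note: plate controls were DMSO wells for no effect and DEVD-CHO caspase inhibitor wells for full effect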
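Material: reconstituted apoptosome with Apaf-1, cytochrome c, caspase-9, procaspase-3, dATP. Technique: Rh110 fluorescence intensity. Buffer or medium: pH 7.5 Hepes buffer with CHAPS, BSA, DTT. Times: 30 min plus 50 min, RT.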
ANO1 activ – TMEM16A chloride channel activators or potentiators, primary screen, cell-based, HTS | Anoctamin-1 (Mus musculus), Q8BHY3 | HEK293 TMEM16A/YFP-H148Q/I152L, iodide quench fluorescence; active compounds read low | B-score at 10 µM | 0.3% of 340,000 active | AID 623877, 2012;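 active = fluorescence-ratio B-score plate-corrected deviation score at least 3 library SD below zero, with starting fluorescence score within 5 deviations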;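 note: channel opened by trigger with iodide after compound preincubation; score built on the fluorescence ratio of max minus min over baseline; more negative score means more quench and so TMEM16A activation or potentiation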
TMEM16A reconf – TMEM16A chloride channel inhibitors, confirmation, cell-based, re-confirmation | shares compounds with TMEM16A inh | HEK293 TMEM16A/YFP-H148Q, iodide quench fluorescence; ionomycin added to raise cell calcium | inhibition, % at 10 µM | 39% of 2,300 active | AID 652189, 2013;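 active = mean duplicate percent inhibition, scaled so buffer wells are 0 and the reference blocker 100, over three buffer SD above buffer mean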
HEK293 Ca mobil – calcium mobilization in TMEM16A/YFP HEK293 cells, confirmation, counter-screen for TMEM16A inhibitor project | Fluo4 calcium mobilization | calcium response (% of ionomycin), % at 10 µM | shares compounds with TMEM16A inh | 2% of 2,300 active | AID 652231, 2013;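 active = duplicate-averaged calcium signal over 20% of the ionomycin maximum, relative to buffer baseline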;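 note: each well's signal is peak minus trough fluorescence divided by its pre-addition baseline; 0% = buffer wells and 100% = ionomycin wells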
Parental YFP cnt – iodide YFP quench changes in parental YFP-HEK293, counter-screen for TMEM16A inhibitor project, cell-based. shares compounds with TMEM16A inh. ionomycin. YFP ratio F(max-min)/F0 at 10 µM. 2,300 tested, under 10 active. AID 652233, 2013;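 active = yellow fluorescent protein signal ratio exceeding the buffer control mean by over 5 SD of those controls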;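 note: ratio is mean of duplicate wells from kinetic YFP trace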
ClC-1 rat inh – ClC-1 chloride channel inhibition, selectivity assay for TMEM16A inhibitor project, cell-based, voltage-dependent ClC-1; shares compounds with TMEM16A inh; CHO ClC-1-YFP, iodide influx fluorescence quench; iodide control reads 0, buffer control 100; 2,300 tested, under 10 active; ratio percent, % at 10 µM; AID 652236, 2013;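 active = duplicate-mean ratio percent above the mean of iodide-only control wells, which defines zero, plus 5 of their SD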;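 note: higher percent means stronger block of ClC-1 iodide influx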
The depositor's hits bear a star; i = inactive; nt = no result shown. This is a sample that favours compounds with a hit; in the whole collection about 2.4% have one here.

SMILES	TMEM16A inh	UBC13 inh	FID counter	Apaf1 inhib	ANO1 activ	TMEM16A reconf	HEK293 Ca mobil	Parental YFP cnt	ClC-1 rat inh
CCc1ccc(C(=O)Nc2ccc(OC)c(S(=O)(=O)N3CCOCC3)c2)cc1	100*	-5.0	-26.2	-1.7	i	i	i	-0.982	-9.0
OC1(c2ccc(OC(F)F)cc2)CSC(=Nc2cccnc2)N1C1CC1 (stereo not drawn)	100*	-9.7	-23.8	2.4	i	20.0%*	i	-1.33	-23.5
CCN(CC(=O)Nc1ccc2c(c1)OCCO2)C(=O)C1CC(=O)N(c2ccc(OC)cc2OC)C1 (stereo not drawn)	i	30.3	nt	28.5	i	nt	nt	nt	nt
COc1ccc(-c2ccc(-c3nnc(Cc4ccc(OC)c(OC)c4)o3)cc2)cc1	25*	-7.0	-2.2	-1.1	i	i	i	-1.26	-2.5
Cc1cc(Br)c(NC(=O)CN2CCCC2)c(Br)c1	nt	2.4	-4.0	0.1	i	nt	nt	nt	nt
COc1ccc(S(=O)(=O)Nc2ccc3c(c2)OCO3)cc1	i	2.5	-8.3	0.5	i	nt	nt	nt	nt
O=C(Nc1nc(-c2ccccc2)cs1)c1ccc2c(=O)n3c(nc2c1)CCCCC3	100*	-19.3	-3.0	12.1	i	i	i	-1.2	-1.5
CCN1CCN(Cc2ccc(NC(=O)c3ccc(C)c(NC(=O)c4ccnnc4)c3)cc2C(F)(F)F)CC1	i	0.0	nt	-1.9	i	nt	nt	nt	nt
CCOC(=O)c1c(C)[nH]c(C(=O)C(C)Sc2ccc(Cl)cc2)c1C (stereo not drawn)	25*	3.5	-18.8	17.9	i	32.5%*	i	-1.02	-20.5
CCN(CC)S(=O)(=O)c1ccc(NC(=O)C(OC)c2ccccc2)cc1 (stereo not drawn)	25*	-7.7	-21.3	8.7	i	i	i	-1.33	-2.5
CC(Oc1cccc(Cl)c1)C(=O)Nc1nc(-c2ccccn2)cs1 (stereo not drawn)	i	4.4	nt	19.3	i	nt	nt	nt	nt
Nc1cc(OCC(F)(F)F)cc([N+](=O)[O-])c1	i	-5.5	-0.9	4.8	i	nt	nt	nt	nt
COc1ccc(CCNC(=O)c2cc3c(=O)n4ccccc4nc3n(CCN3CCOCC3)c2=N)cc1	i	-0.1	-6.8	7.4	i	nt	nt	nt	nt
COc1cc(/C=C2\SC(=S)N(N3CCOCC3)C2=O)ccc1O	i	-1.1	-4.4	-7.9	i	nt	nt	nt	nt
COc1ccc(Nc2c([N+](=O)[O-])ccc3c2=NC2(CCCCC2)N=3)cc1	i	-155.1	6.4	23.9	i	nt	nt	nt	nt
S=C(NCc1ccc(Cl)cc1Cl)NC1CCCCC1	25*	-5.2	-6.5	9.0	i	52.5%*	i	-0.976	-16.5
O=C(Nc1nnc(C(F)(F)F)s1)c1ccc(Br)s1	100*	17.4	1.0	-5.6	i	26.5%*	i	-0.93	-16.0
Cc1ccc(C(C)C)cc1OCC(=O)Nc1ccc(N2CCCCC2)cc1	25*	-1.5	nt	23.6	i	i	i	-0.688	-0.5
COC(=O)c1ccc(CN(c2ccccn2)S(=O)(=O)c2ccccc2)cc1	i	nt	-15.1	nt	i	nt	nt	nt	nt
CCCOc1ncnc2c1[nH]c1ccccc12	i	14.0	-2.5	6.6	i	nt	nt	nt	nt
Cc1cc(N)n(-c2ccc(C)c(C)c2)n1	i	-0.8	-8.8	-10.2	i	nt	nt	nt	nt
O=[N+]([O-])c1cccc(-c2ccc3nnc(SCc4cccnc4)n3n2)c1	nt	nt	nt	nt	i	nt	nt	nt	nt
Cn1nc(C(=O)NNC(=O)c2cccc(Cl)c2)ccc1=O	nt	5.2	nt	-4.3	i	nt	nt	nt	nt
Cc1sc(NC(=O)C2=COCCO2)nc1-c1ccc(F)cc1	i	1.1	nt	6.1	i	nt	nt	nt	nt
CCCOc1ccc(N2CC(C(=O)Nc3ccc(N4CCOCC4)cc3)CC2=O)cc1 (stereo not drawn)	i	1.8	5.0	-1.8	i	nt	nt	nt	nt
SMILES	TMEM16A inh	UBC13 inh	FID counter	Apaf1 inhib	ANO1 activ	TMEM16A reconf	HEK293 Ca mobil	Parental YFP cnt	ClC-1 rat inh
COc1cc(/C=C2\SC(N)=NC2=O)cc(OC)c1	i	-7.8	-2.9	0.1	i	nt	nt	nt	nt
Cc1cc(C)c(C#N)c(SCC2COc3ccccc3O2)n1 (stereo not drawn)	100*	1.7	-1.8	14.5	i	i	i	-1.18	-9.5
COc1ccc2c(c1OC)C(=O)OC2C1c2c(cc3c(c2OC)OCO3)CCN1C (stereo not drawn)	i	5.0	-9.8	-8.7	i	nt	nt	nt	nt
O=C1CC2C(CC(OC(=O)c3ccc(-c4ccccc4)cc3)C2CO)O1 (stereo not drawn)	i	-8.6	-15.0	9.9	i	nt	nt	nt	nt
CCc1c(C)c(C#N)c2[nH]c3ccccc3n2c1=S	100*	-29.5	-5.5	39.2	i	33.5%*	i	-0.853	-21.0
O=C(Nc1nc(-c2ccccc2)cs1)c1cccs1	25*	14.3	0.1	9.7	i	22.0%*	i	-1.05	-2.0
COCC(C)NCc1ccc(OC)c(Br)c1 (stereo not drawn)	i	-3.6	3.0	1.8	i	nt	nt	nt	nt
CCCc1cc(=O)oc2cc(OC(=O)CN3C(=O)NC4(CCCC4)C3=O)ccc12	i	14.0	nt	7.1	i	nt	nt	nt	nt
Cc1ccc(NC(=O)c2ccc3c(c2)C(=O)N(CC2CCCO2)C3=O)cc1C (stereo not drawn)	i	-0.1	-9.5	2.0	i	nt	nt	nt	nt
Cc1c(N=C/C=C/c2ccccc2)c(=O)n(-c2ccccc2)n1C	25*	-7.1	-0.5	-7.7	i	i	i	-0.968	-8.0
CC(C)CNC(=S)N1CCC(C(=O)c2ccc3c(c2)OCCO3)CC1	i	13.0	-14.9	-5.6	i	nt	nt	nt	nt
O=C(c1ccc2oc(Cc3ccc(Cl)cc3)nc2c1)N1CCCCC1CCO (stereo not drawn)	i	3.8	-54.0	-1.6	i	nt	nt	nt	nt
O=C(Nc1nc(-c2ccc(Cl)s2)cs1)c1cccs1	25*	-5.3	3.2	6.5	i	i	i	-0.965	-17.5
Cc1ccc(-c2nn(-c3ccccc3)cc2C(=O)NCC(c2cccs2)N2CCOCC2)cc1 (stereo not drawn)	i	-2.7	nt	27.4	i	nt	nt	nt	nt

Compound activity as filed in PubChem BioAssay.
